Reference: ChEMBL document CHEMBL3244404, “Effect of sulfur substitution for the noncarbonyl oxygen in hemicholinium-3 and acetyl-seco-hemicholinium-3. Synthesis, biological activity, and structure-toxicity relationships” (J Med Chem, 1977)

Experiments:
Conditions in all cases: in vivo
Mus musculus [1] = assay: Toxicity in ip dosed CD-1 mouse assessed as exophthalmos; format: organism-based
Method in brief: (§1)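 Compounds dissolved in normal saline (0.9% NaCl) and injected ip into mice. Signs were recorded as they appeared after dosing. Animals that died were autopsied immediately, with lungs and peritoneal cavity examined for excess fluid and heart and small intestine observed.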

Mus musculus [2] = assay: Toxicity in ip dosed CD-1 mouse assessed as respiratory difficulties; format: organism-based; method in brief: as §1
Mus musculus [3] = assay: Toxicity in ip dosed CD-1 mouse assessed as excess fluids in lungs and peritoneal cavity; format: organism-based; method in brief: as §1
[4] = Toxicity in ip dosed CD-1 mouse assessed as mortality in presence of 20 mg/kg, ip choline; format: organism-based; design: dose 20 mg/kg, route intraperitoneal
[5] = Toxicity in ip dosed CD-1 mouse assessed as mortality in presence of 0.2 mg/kg, ip neostigmine; format: organism-based; design: dose 0.2 mg/kg, route intraperitoneal
Mus musculus [6] = assay: Ratio of HC-3 LD50 to compound LD50 in CD-1 mouse; format: ADME, organism-based
Method in brief: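 Mice received the compounds ip, dissolved in normal saline (0.9% NaCl). Deaths were scored to derive the ip LD50 in mg/kg with 95% confidence limits. Each LD50 was also expressed as a ratio to that of HC-3. Signs were recorded in the animals that died, and immediate autopsy examined the heart, intestine, lungs and peritoneal cavity.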

Mus musculus [7] = assay: Toxicity in ip dosed CD-1 mouse assessed as increase in peristalsis of the small intestine; format: organism-based; method in brief: as §1
Mus musculus [8] = assay: Toxicity in ip dosed CD-1 mouse assessed as loss of righting response; format: organism-based; method in brief: as §1
Mus musculus [9] = assay: Toxicity in ip dosed CD-1 mouse assessed as cardiac contractions; format: organism-based; method in brief: as §1
Mus musculus [10] = assay: Toxicity in ip dosed CD-1 mouse assessed as mild to moderate ataxia; format: organism-based; method in brief: as §1
Mus musculus [11] = assay: Toxicity in ip dosed CD-1 mouse assessed as SLUD syndrome; format: organism-based; method in brief: as §1
Mus musculus [12] = assay: Toxicity in ip dosed CD-1 mouse assessed as clonic convulsions; format: organism-based; method in brief: as §1

Compound | Activity (Mus musculus [1]) | Activity (Mus musculus [2]) | Activity (Mus musculus [3]) | mortality [4] [%] | mortality [5] [%] | Ratio (Mus musculus [6]) | Activity (Mus musculus [7]) | Activity (Mus musculus [8]) | Activity (Mus musculus [9]) | Activity (Mus musculus [10]) | Activity (Mus musculus [11]) | Activity (Mus musculus [12])
CC(=O)SCC[N+](C)(C)CC(=O)c1ccc(-c2ccc(C(=O)C[N+](C)(C)CCSC(C)=O)cc2)cc1.[Br-].[Br-] | Toxic | Toxic | Non-toxic | 40 | 30 | 1 | Toxic | Toxic | Non-toxic | Toxic | Toxic | Toxic
C[N+]1(C)CCOC(O)(c2ccc(-c3ccc(C4(O)C[N+](C)(C)CCO4)cc3)cc2)C1.[Br-].[Br-] (configuration not stated) | Toxic | Toxic | Non-toxic | 15 | 90 |  | Toxic | Toxic | Non-toxic | Toxic | Toxic | Toxic
CC(=O)OCC[N+](C)(C)CC(=O)c1ccc(-c2ccc(C(=O)C[N+](C)(C)CCOC(C)=O)cc2)cc1.[Br-].[Br-] | Toxic | Toxic | Non-toxic | 0 | 80 | 1 | Toxic | Toxic | Non-toxic | Toxic | Toxic | Toxic
C[N+](C)(CCS)CC(=O)c1ccc(-c2ccc(C(=O)C[N+](C)(C)CCS)cc2)cc1.[Br-].[Br-] | Toxic | Toxic | Non-toxic | 10 | 70 | 226 | Toxic | Toxic | Non-toxic | Toxic | Toxic | Toxic
